Test results: ChEMBL document CHEMBL1687799, “Mutational analysis of flucytosine resistance in Candida glabrata” (2010)

Tests used:
Type in all cases: functional
Nakaseomyces glabratus [1] = assay: Antimicrobial activity against 5-fluorocytosine resistant Candida glabrata 66032-FC2 harboring Fur1 deltaG73-V81mutant assessed as lowest concentration inhibiting growth >=80% by broth microdilution method
Method in brief: (§1)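 Broth microdilution with 5FC or 5FU in RPMI 1640 buffered with 0.165 M MOPS, pH 7.0, plus 2% dextrose, replacing the YPD of the cited protocol. Drug stocks were in 50% DMSO, and final DMSO was ≤0.5%. Plates were incubated at 35°C and read at 630 nm. MIC was the lowest concentration giving ≥80% growth inhibition relative to the drug-free control.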

Nakaseomyces glabratus [2] = assay: Antimicrobial activity against 5-fluorocytosine resistant Candida glabrata 66032-FC3 harboring Fur1 G71V mutant assessed as lowest concentration inhibiting growth >=80% by broth microdilution method; method in brief: as §1
Nakaseomyces glabratus [3] = assay: Antimicrobial activity against 5-fluorocytosine resistant and ura3 harboring Candida glabrata 66032u-FC5 harboring Fcy2L E342stop mutant assessed as lowest concentration inhibiting growth >=80% by broth microdilution method; method in brief: as §1
Nakaseomyces glabratus [4] = assay: Antimicrobial activity against 5-fluorocytosine resistant and ura3 harboring Candida glabrata BG14 assessed as lowest concentration inhibiting growth >=80% by broth microdilution method; method in brief: as §1
Nakaseomyces glabratus [5] = assay: Antimicrobial activity against 5-fluorocytosine resistant and ura3 harboring Candida glabrata 66032u assessed as lowest concentration inhibiting growth >=80% by broth microdilution method; method in brief: as §1
Nakaseomyces glabratus [6] = assay: Antimicrobial activity against 5-fluorocytosine resistant Candida glabrata isolate TE34-75 harboring FcY2J 1384F mutant assessed as lowest concentration inhibiting growth >=80% by broth microdilution method; method in brief: as §1
Nakaseomyces glabratus [7] = assay: Antimicrobial activity against 5-fluorocytosine resistant Candida glabrata 66032-FC6 harboring Fcy1 G11D mutant assessed as lowest concentration inhibiting growth >=80% by broth microdilution method; method in brief: as §1
Nakaseomyces glabratus [8] = assay: Antimicrobial activity against 5-fluorocytosine resistant Candida glabrata isolate TE34-78 harboring Fcr1 L136R mutant assessed as lowest concentration inhibiting growth >=80% by broth microdilution method; method in brief: as §1
Nakaseomyces glabratus [9] = assay: Antimicrobial activity against 5-fluorocytosine resistant Candida glabrata 66032-FC5 harboring Fcy1 A15D mutant assessed as lowest concentration inhibiting growth >=80% by broth microdilution method; method in brief: as §1
Nakaseomyces glabratus [10] = assay: Antimicrobial activity against 5-fluorocytosine resistant Candida glabrata 66032-FC4 harboring Fcy1 A15D mutant assessed as lowest concentration inhibiting growth >=80% by broth microdilution method; method in brief: as §1
Nakaseomyces glabratus [11] = assay: Antimicrobial activity against 5-fluorocytosine resistant Candida glabrata isolate 20251.021 harboring Fcy1 T84L mutant assessed as lowest concentration inhibiting growth >=80% by broth microdilution method; method in brief: as §1
Nakaseomyces glabratus [12] = assay: Antimicrobial activity against 5-fluorocytosine resistant and ura3 harboring Candida glabrata BG14-FC8 harboring Fcy2L E238-V277dup mutant assessed as lowest concentration inhibiting growth >=80% by broth microdilution method; method in brief: as §1
Nakaseomyces glabratus [13] = assay: Antimicrobial activity against 5-fluorocytosine resistant Candida glabrata 66032 assessed as lowest concentration inhibiting growth >=80% by broth microdilution method; method in brief: as §1
Nakaseomyces glabratus [14] = assay: Antimicrobial activity against 5-fluorocytosine resistant and ura3 harboring Candida glabrata 66032u-FC10 harboring Fcy2L Q396stop mutant assessed as lowest concentration inhibiting growth >=80% by broth microdilution method; method in brief: as §1
Nakaseomyces glabratus [15] = assay: Antimicrobial activity against 5-fluorocytosine resistant and ura3 harboring Candida glabrata BG14-FC4 harboring Fcy1 E17stop mutant assessed as lowest concentration inhibiting growth >=80% by broth microdilution method; method in brief: as §1
Nakaseomyces glabratus [16] = assay: Antimicrobial activity against 5-fluorocytosine resistant and ura3 harboring Candida glabrata 66032u-FC3 harboring Fcy1 H59D mutant assessed as lowest concentration inhibiting growth >=80% by broth microdilution method; method in brief: as §1
Nakaseomyces glabratus [17] = assay: Antimicrobial activity against 5-fluorocytosine resistant Candida glabrata isolate 20408.055 harboring Fur1 G210D mutant assessed as lowest concentration inhibiting growth >=80% by broth microdilution method; method in brief: as §1
Nakaseomyces glabratus [18] = assay: Antimicrobial activity against 5-fluorocytosine resistant and ura3 harboring Candida glabrata 66032u-FC1 harboring Fcy2L W291stop mutant assessed as lowest concentration inhibiting growth >=80% by broth microdilution method; method in brief: as §1
Nakaseomyces glabratus [19] = assay: Antimicrobial activity against 5-fluorocytosine resistant and ura3 harboring Candida glabrata 66032u-FC6 harboring Fcy1 T92deltastop mutant assessed as lowest concentration inhibiting growth >=80% by broth microdilution method; method in brief: as §1
Nakaseomyces glabratus [20] = assay: Antimicrobial activity against 5-fluorocytosine resistant Candida glabrata 66032-FC1 harboring Fur1 183K mutant assessed as lowest concentration inhibiting growth >=80% by broth microdilution method; method in brief: as §1

Measured: MIC

Nc1nc(=O)[nH]cc1F [FLUCYTOSINE]
1 µg/mL: Nakaseomyces glabratus [3] | Nakaseomyces glabratus [12] | Nakaseomyces glabratus [14] | Nakaseomyces glabratus [18]
0.03 µg/mL: Nakaseomyces glabratus [4] | Nakaseomyces glabratus [13]
0.25 µg/mL: Nakaseomyces glabratus [6]
0.008 µg/mL: Nakaseomyces glabratus [5]
≥ 32 µg/mL: all other assays above
